According to ChEMBL document CHEMBL3259780, “3-Substituted-N-(4-hydroxynaphthalen-1-yl)arylsulfonamides as a novel class of selective Mcl-1 inhibitors: structure-based design, synthesis, SAR, and biological evaluation” (J Med Chem, 2014):
The source made the active and inactive calls. The rule behind the calls is not given here.

Columns and labels:
[1] = target: T1, Induced myeloid leukemia cell differentiation protein Mcl-1 (Homo sapiens, UniProt Q07820); test: Binding affinity to His-tagged MCL1 (171 to 327) (unknown origin) expressed in Escherichia coli BL21(DE3) assessed as inhibition of MCL1-N-terminal biotin-labeled BIM BH3 peptide interaction after 30 mins by surface plasmon resonance analysis
[2] = target: T1, Induced myeloid leukemia cell differentiation protein Mcl-1; test: Displacement of Flu-BID/FAM-BID from His-tagged MCL1 (171 to 327) (unknown origin) expressed in Escherichia coli BL21(DE3) after 3 hrs by fluorescence polarization assay
[3] = target: T1, Induced myeloid leukemia cell differentiation protein Mcl-1; test: Inhibition of FITC-labeled MCL1 (unknown origin) after 5 mins by fluorescence polarization assay
Bcl-2-like protein 1 = Bcl-2-like protein 1 (Homo sapiens, UniProt Q07817); test: Displacement of Flu-BID/FAM-BID from His-tagged BCLX-L (1 to 209) (unknown origin) expressed in Escherichia coli BL21(DE3) after 3 hrs by fluorescence polarization assay
[4] = target: T2, Apoptosis regulator Bcl-2 (Homo sapiens, UniProt P10415); test: Displacement of Flu-BID/FAM-BID from His-tagged BCL2 (1 to 202) (unknown origin) expressed in Escherichia coli BL21(DE3) after 3 hrs by fluorescence polarization assay
HL-60 [5] = test: Cytotoxicity against human HL60 cells assessed as intracellular ATP level after 3 days by CellTiterGlo assay; type: functional, cell-based
Method in brief: (§1)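 Cells in RPMI 1640 with 10% FBS, plated at 0.5 × 10^6 cells/well and exposed to a range of compound concentrations for 3 days. Viability is read as intracellular ATP by CellTiter-Glo luminescence. Growth is expressed as percent of DMSO-treated cells, and IC50 is obtained by nonlinear regression.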

MV4-11 = test: Cytotoxicity against human MV4-11 cells assessed as intracellular ATP level after 3 days by CellTiterGlo assay; type: functional, cell-based; method in brief: as §1
K562 = test: Cytotoxicity against human K562 cells assessed as intracellular ATP level after 3 days by CellTiterGlo assay; type: functional, cell-based; method in brief: as §1
Homo sapiens = species: Homo sapiens; test: Selectivity ratio of Ki for His-tagged BCL2 (1 to 202) (unknown origin) to Ki for His-tagged MCL1 (171 to 327) (unknown origin)
Method in brief: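 Buffer 100 mM potassium phosphate pH 7.5 with bovine gamma globulin, azide and 0.01% Triton X-100; 3 h at room temperature. IC50 fitted, then converted to Ki.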

[6] = target: T1, Induced myeloid leukemia cell differentiation protein Mcl-1; test: Inhibition of MCL1 (unknown origin) overexpressed in E-mu-myc transgenic mouse lymphoma cells assessed as induction of cell death at 0.1 to 10 uM after 15 to 18 hrs by flow cytometric analysis; type: cell-based
Method in brief: (§2)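 Eμ-myc transgenic mouse lymphoma cells retrovirally transduced to overexpress Mcl-1 or Bcl-2, seeded at 0.5 × 10^6 cells/well. Cells were treated at varying concentrations for 15–18 h and stained with violet LIVE/DEAD fixable dead-cell dye. Percent stained (dead) cells was measured by flow cytometry. Means ± SEM from 3–7 independent experiments.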

[7] = target: T2, Apoptosis regulator Bcl-2; details: lymphoma, 0.1 to 10 uM
[8] = target: Induced myeloid leukemia cell differentiation protein Mcl-1 homolog (Mus musculus) (UniProt P97287); test: Inhibition of MCL1 in wild-type MEF assessed as induction of BAX/BAK-dependent cell death after 15 hrs by propidium iodide staining-based flow cytometric analysis
Method in brief: (§3)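 Wild-type and Bax/Bak double-knockout MEFs were grown in DMEM with 10% FBS, seeded at 0.5 × 10^6 cells/well and allowed to adhere. Cells were exposed to increasing concentrations for 15 h, harvested, washed in PBS and stained with 0.025 mg/mL propidium iodide. PI-positive percentage was measured by flow cytometry. Mean ± SEM, with unpaired t test.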

[9] = target: Induced myeloid leukemia cell differentiation protein Mcl-1 homolog (Mus musculus) (UniProt P97287); test: Inhibition of MCL1 in BAX/BAK double knock out MEF assessed as induction of cell death at 16 uM after 15 hrs by propidium iodide staining-based flow cytometric analysis relative to control; method in brief: as §3
[10] = target: Induced myeloid leukemia cell differentiation protein Mcl-1 homolog (Mus musculus) (UniProt P97287); test: Inhibition of MCL1 in wild-type MEF assessed as induction of BAX/BAK-dependent cell death at 16 uM after 15 hrs by propidium iodide staining-based flow cytometric analysis relative to control
Method in brief: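 Wild-type and Bax/Bak double-knockout MEFs grown in DMEM with 10% FBS, seeded at 0.5 × 10^6 cells/well and left to adhere. Exposed 15 h to compound, harvested, PBS-washed, stained with 0.025 mg/mL propidium iodide. PI-positive percentage by flow cytometry; significance by unpaired t test.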

[11] = target: T2, Apoptosis regulator Bcl-2; test: Inhibition of BCL2 (unknown origin) overexpressed in E-mu-myc transgenic mouse lymphoma cells assessed as induction of cell death after 15 to 18 hrs by flow cytometric analysis; type: cell-based; method in brief: as §2
HL-60 [12] = test: Induction of apoptosis in human HL60 cells after 20 hrs by annexin V-FITC and propidium iodide staining-based flow cytometric analysis; type: functional, cell-based
Method in brief: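 HL-60 cells at 0.5 × 10^6 cells/well were exposed to compounds at several concentrations for 20 h, then washed in PBS and stained with annexin-V FITC plus PI. Flow cytometry was run within 1 h. Annexin+/PI− counts as early apoptosis and double positive as late. Some runs included a 1 h pretreatment with 100 μM Z-VAD-FMK.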

HL-60 [13] = test: Induction of apoptosis in human HL60 cells assessed as caspase-3 activation after 20 hrs by DEVD-AFC-based fluorometric assay; type: functional, cell-based
Method in brief: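 HL-60 cells were seeded at 0.5 × 10^6 cells/well and exposed to graded compound concentrations for 20 h. Caspase-3 activity was measured by fluorometric kit assay with DEVD-AFC substrate. Results are expressed as fold change over DMSO-treated cells.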

HL-60 [14] = test: Induction of apoptosis in human HL60 cells assessed as caspase-3 activation at 2.5 uM […] by DEVD-AFC-based fluorometric assay; type: functional, cell-based

Sequence of Bcl-2-like protein 1 (Q07817 whole entry): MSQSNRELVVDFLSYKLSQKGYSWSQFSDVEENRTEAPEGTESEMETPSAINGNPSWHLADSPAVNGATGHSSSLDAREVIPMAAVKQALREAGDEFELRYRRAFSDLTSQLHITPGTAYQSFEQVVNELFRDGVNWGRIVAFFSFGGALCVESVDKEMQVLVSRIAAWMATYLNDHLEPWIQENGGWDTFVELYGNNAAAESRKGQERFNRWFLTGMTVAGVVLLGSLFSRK
T1 sequence (Q07820 whole entry): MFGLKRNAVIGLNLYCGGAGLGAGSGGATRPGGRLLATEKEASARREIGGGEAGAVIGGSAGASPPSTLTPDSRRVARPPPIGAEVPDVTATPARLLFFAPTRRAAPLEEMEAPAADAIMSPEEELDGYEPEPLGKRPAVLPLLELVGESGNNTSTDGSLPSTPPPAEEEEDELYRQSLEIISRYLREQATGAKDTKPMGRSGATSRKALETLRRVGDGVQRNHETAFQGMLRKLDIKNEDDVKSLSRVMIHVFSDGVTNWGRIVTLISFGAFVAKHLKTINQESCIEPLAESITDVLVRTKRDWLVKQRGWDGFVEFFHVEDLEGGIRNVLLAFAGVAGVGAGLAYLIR
Sequence of Induced myeloid leukemia cell differentiation protein Mcl-1 homolog (Mus musculus) (P97287 whole entry): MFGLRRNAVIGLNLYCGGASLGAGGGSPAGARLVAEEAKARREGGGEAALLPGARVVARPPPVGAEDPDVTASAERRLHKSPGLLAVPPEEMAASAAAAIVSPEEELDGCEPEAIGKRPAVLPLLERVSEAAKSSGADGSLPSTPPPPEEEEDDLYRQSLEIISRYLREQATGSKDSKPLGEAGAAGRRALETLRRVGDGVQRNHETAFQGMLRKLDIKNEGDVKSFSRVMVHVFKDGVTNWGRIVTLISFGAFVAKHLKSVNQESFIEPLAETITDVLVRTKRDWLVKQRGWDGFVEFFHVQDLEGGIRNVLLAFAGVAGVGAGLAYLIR
T2 sequence (P10415 whole entry): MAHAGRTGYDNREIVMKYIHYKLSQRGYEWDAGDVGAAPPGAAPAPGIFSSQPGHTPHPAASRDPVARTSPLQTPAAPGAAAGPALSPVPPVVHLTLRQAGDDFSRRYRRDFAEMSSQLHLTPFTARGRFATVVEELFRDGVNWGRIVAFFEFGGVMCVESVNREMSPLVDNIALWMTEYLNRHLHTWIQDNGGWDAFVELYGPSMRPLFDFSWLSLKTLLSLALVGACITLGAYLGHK

Compound	IC50 [1] [µM]	Ki [2] [µM]	also measured
O=C(O)CSc1cc(NS(=O)(=O)c2ccc(F)cc2)c2ccccc2c1O	5.01	–	–
O=C(O)CSc1cc(NS(=O)(=O)c2ccc(-c3ccc(F)cc3F)cc2)c2ccccc2c1O	0.92	0.24	–
O=C(O)CSc1cc(NS(=O)(=O)c2cccc(Br)c2)c2ccccc2c1O	9.68	–	–
CCCCSc1cc(NS(=O)(=O)c2ccc(Br)cc2)c2ccccc2c1O	–	> 27	–
Cc1cs/c(=N\C2CCCCC2)n1/N=C/c1ccc(O)c(O)c1O	–	–	IC50 [3]: 4.72 µM; IC50 (Bcl-2-like protein 1): > 50 µM
O=C(O)CSc1cc(NS(=O)(=O)c2ccc(Br)cc2)c2ccccc2c1O	2.4	–	Ki [4]: 23.8 µM; Ki (Bcl-2-like protein 1): 33 µM; Activity (HL-60 [5]): Dose-dependent effect; Activity (MV4-11): Dose-dependent effect; Activity (K562): Dose-dependent effect
O=C(O)CSc1cc(NS(=O)(=O)c2ccc(Br)cc2)ccc1O	> 100	283	–
O=C(O)CSc1cc(CNS(=O)(=O)c2ccccc2)c2ccccc2c1O	30.2	64.8	–
COc1c(SCC(=O)O)cc(NS(=O)(=O)c2ccc(-c3ccccc3)cc2)c2ccccc12	> 100	20	–
O=C(O)CSc1cc(NS(=O)(=O)c2ccccc2-c2ccccc2)c2ccccc2c1O	9.9	–	Ki [4]: 23.8 µM; Ki (Bcl-2-like protein 1): 48.2 µM
O=S(=O)(Nc1ccc(O)c2ccccc12)c1ccccc1	–	> 27	–
O=C(O)CSc1cc(NS(=O)(=O)c2ccccc2)c2ccccc2c1O	12.6	–	–
CS(=O)(=O)Nc1cc(SCC(=O)O)c(O)c2ccccc12	> 100	74.9	–
O=C(O)CSc1cc(NS(=O)(=O)c2cccc(-c3ccccc3)c2)c2ccccc2c1O	2.31	–	Ki [4]: 7.85 µM; Ki (Bcl-2-like protein 1): 15.1 µM; Activity (HL-60 [5]): Dose-dependent effect; Activity (MV4-11): Dose-dependent effect; Activity (K562): Dose-dependent effect
O=C(O)CSc1cc(NC(=O)Cc2ccccc2)c2ccccc2c1O	63.8	59.4	–
O=C(O)CSc1cc(NS(=O)(=O)c2cc3ccccc3s2)c2ccccc2c1O	7.5	–	–
COc1c(I)cc(C=O)c2ccccc12	–	–	Ki (Bcl-2-like protein 1): > 15 µM; Ratio Ki (Homo sapiens): 16
O=C(O)CSc1cc(NS(=O)(=O)Cc2ccc(Cl)cc2)c2ccccc2c1O	9.59	–	–
O=S(=O)(Nc1cc(CCCO)c(O)c2ccccc12)c1ccc(Br)cc1	11	3.79	–
O=C(O)CSc1cc(NC(=O)c2ccc(Br)cc2)c2ccccc2c1O	45.1	–	–
O=C(O)CSc1cc(NS(=O)(=O)N2CCN(c3ccccc3)CC2)c2ccccc2c1O	16.2	2.22	–
NC(=O)CSc1cc(NS(=O)(=O)c2ccc(Br)cc2)c2ccccc2c1O	3.87	–	–

Compound	IC50 [1] [µM]	Ki [2] [µM]	also measured
O=S(=O)(Nc1cc(CCCCO)c(O)c2ccccc12)c1ccc(Br)cc1	19.7	–	–
O=C(O)CSc1cc(NS(=O)(=O)c2ccc(Cl)cc2)c2ccccc2c1O	2.7	–	–
CC1(C)CCC(c2ccc(Cl)cc2)=C(CN2CCN(c3ccc(C(=O)NS(=O)(=O)c4ccc(N[C@H](CCN5CCOCC5)CSc5ccccc5)c(S(=O)(=O)C(F)(F)F)c4)cc3)CC2)C1	–	–	inhibition [6]: inactive; inhibition [7]: Active
COc1c(CCCCO)cc(NS(=O)(=O)c2ccc(Br)cc2)c2ccccc12	> 100	> 27	–
O=C(O)CSc1cc(NS(=O)(=O)c2ccc(Oc3ccc(F)cc3)cc2)c2ccccc2c1O	0.9	0.29	–
O=C(O)CSc1cc(NS(=O)(=O)c2ccccc2Br)c2ccccc2c1O	6.18	–	–
COc1ccc(S(=O)(=O)Nc2cc(SCC(=O)O)c(O)c3ccccc23)cc1	7.17	9.31	–
CC(=O)Oc1c(SCC(=O)O)cc(NS(=O)(=O)c2ccc(Br)cc2)c2ccccc12	26.8	34	–
O=C(O)CSc1cc(NS(=O)(=O)c2ccc(Oc3ccccc3)cc2)c2ccccc2c1O	–	–	Ki [4]: 7.56 µM; Ki (Bcl-2-like protein 1): 10.6 µM; inhibition [8]: Dose-dependent effect; inhibition [9]: 23%; inhibition [10]: 61%; inhibition [11]: inactive; Activity (HL-60 [5]): Dose-dependent effect; Activity (MV4-11): Dose-dependent effect; Activity (K562): Dose-dependent effect; Activity (HL-60 [12]): Dose-dependent effect; Activity (HL-60 [13]): Dose-dependent effect; Activity (HL-60 [14]): Active
O=C(O)CCSc1cc(NS(=O)(=O)c2ccc3ccccc3c2)c2ccccc2c1O	5.03	–	–
COc1c(SCC(=O)O)cc(NS(=O)(=O)c2cccc(-c3ccccc3)c2)c2ccccc12	58.4	24.2	–
CCc1ccc(S(=O)(=O)Nc2cc(SCC(=O)O)c(O)c3ccccc23)cc1	8.68	–	–
O=S(=O)(Nc1cc(SCc2nnn[nH]2)c(O)c2ccccc12)c1ccc(Br)cc1	1.5	1.01	Activity (HL-60 [5]): Dose-dependent effect; Activity (MV4-11): Dose-dependent effect; Activity (K562): Dose-dependent effect
COC(=O)CSc1cc(NS(=O)(=O)c2ccc(Br)cc2)c2ccccc2c1OC	> 100	> 27	inhibition [11]: inactive; Activity (HL-60 [5]): Dose-dependent effect; IC50 (HL-60 [5]; HL-60, 72 h): > 50 µM; Activity (MV4-11): Dose-dependent effect; IC50 (MV4-11; MV4-11, 72 h): > 50 µM; Activity (K562): Dose-dependent effect; IC50 (K562; K562, 72 h): > 50 µM
CC(C)c1ccc(S(=O)(=O)Nc2cc(SCC(=O)O)c(O)c3ccccc23)cc1	4	–	–
O=S(=O)(Nc1cc(SCc2nnn[nH]2)c(O)c2ccccc12)c1ccc(Oc2ccccc2)cc1	–	0.21	Activity (HL-60 [5]): Dose-dependent effect; Activity (MV4-11): Dose-dependent effect; Activity (K562): Dose-dependent effect; Activity (HL-60 [12]): Dose-dependent effect
O=C(O)CSc1cc(NS(=O)(=O)c2ccc(-c3ccc(Cl)cc3)cc2)c2ccccc2c1O	0.88	–	Ki [4]: 6.11 µM; inhibition [11]: inactive; Activity (HL-60 [5]): Dose-dependent effect; Activity (MV4-11): Dose-dependent effect; Activity (K562): Dose-dependent effect
COc1c(SCC(N)=O)cc(NS(=O)(=O)c2ccc(Br)cc2)c2ccccc12	> 100	> 27	–
O=C(O)CCSc1cc(NS(=O)(=O)c2cccc3ccccc23)c2ccccc2c1O	64.9	> 27	–
COC(=O)CSc1cc(NS(=O)(=O)c2ccc(Br)cc2)c2ccccc2c1O	14.9	–	Activity (HL-60 [5]): Dose-dependent effect; Activity (MV4-11): Dose-dependent effect; Activity (K562): Dose-dependent effect
O=C(O)CSc1cc(NS(=O)(=O)c2ccc(-c3ccccc3)cc2)c2ccccc2c1O	2.03	–	Ki [4]: 8.82 µM; Ki (Bcl-2-like protein 1): 8.05 µM; Activity (HL-60 [5]): Dose-dependent effect; Activity (MV4-11): Dose-dependent effect; Activity (K562): Dose-dependent effect
CC(C)(C)c1ccc(S(=O)(=O)Nc2cc(SCC(=O)O)c(O)c3ccccc23)cc1	8.73	–	–
